Measurements gathered from unrelated publications.
Compare with care: the assays were run in different laboratories.
Target: Dual specificity tyrosine-phosphorylation-regulated kinase 2 (DYRK2, Homo sapiens, UniProt Q92630)
Observed: enzyme activity
Action: inhibitor
Residues used in one study (Q92630 1-601): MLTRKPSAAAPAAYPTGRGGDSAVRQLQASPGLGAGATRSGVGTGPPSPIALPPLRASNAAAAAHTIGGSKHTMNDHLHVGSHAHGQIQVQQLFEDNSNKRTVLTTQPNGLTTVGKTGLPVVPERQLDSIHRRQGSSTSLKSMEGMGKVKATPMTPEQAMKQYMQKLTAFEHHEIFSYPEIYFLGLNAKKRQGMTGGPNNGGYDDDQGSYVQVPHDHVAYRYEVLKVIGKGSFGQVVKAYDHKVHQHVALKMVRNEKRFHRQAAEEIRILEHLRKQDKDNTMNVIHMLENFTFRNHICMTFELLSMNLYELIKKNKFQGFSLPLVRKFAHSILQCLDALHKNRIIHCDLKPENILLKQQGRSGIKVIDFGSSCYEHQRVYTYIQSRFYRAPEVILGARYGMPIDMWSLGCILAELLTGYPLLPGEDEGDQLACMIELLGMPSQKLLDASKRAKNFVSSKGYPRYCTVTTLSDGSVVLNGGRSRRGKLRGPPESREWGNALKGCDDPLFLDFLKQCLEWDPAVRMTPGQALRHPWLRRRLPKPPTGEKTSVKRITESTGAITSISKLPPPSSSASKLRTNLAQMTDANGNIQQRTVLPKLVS

CC(C)(O)[C@H]1CC[C@H](Nc2ccc3ncc(-c4cccc(C(F)(F)F)c4)n3n2)CC1
remaining activity (1 µM): 59.7%

Nc1nc(Nc2ccccc2)sc1C(=O)c1c(F)cccc1F
remaining activity (10 µM): 79%

O=C(Nc1cnn(-c2csc(C(=O)NC3COC3)c2)c1)Nc1c(F)cccc1Cl
remaining activity (5 µM): 93.6%

O=C(O)c1ccc2c(c1)nc(Nc1ccc3ccccc3c1)c1ccncc12
remaining activity (radiometric; 1 µM): 18%

COc1cc(Nc2cnc(C#N)c(O[C@H](C)CN(C)C)n2)ncc1-c1cnn(C)c1
remaining activity (radiometric; 10 µM): 100%

CCCOc1ccc(OC)c(F)c1C(=O)c1ccc(C(=O)N[C@@H]2CNC[C@H]2NC(=O)c2ccc3[nH]ncc3c2)cc1
remaining activity (10 µM): 92%

COc1cc(Cl)c(C(=O)N[C@@H](CN[C@H]2CC[C@@H](N)CC2)Cc2ccc(C#N)cc2)cc1-c1ccc(CN[C@H](C)c2ccc(C)cc2)o1
remaining activity (1 µM): 98%

Cc1ccc(C(=O)Nc2ccc(CN3CCN(C)CC3)c(C(F)(F)F)c2)cc1C#Cc1cnc2cccnn12
remaining activity (23.5 nM): 80%

Cn1c(=O)n(-c2ccc(C(C)(C)C#N)cc2)c2c3cc(-c4cnc5ccccc5c4)ccc3ncc21
remaining activity (10 µM): 79%

COc1cccc(CCNc2nc3cc(C(=O)O)ccc3c3cnccc23)c1
remaining activity (radiometric; 1 µM): 19%

Cc1sc(C(=O)NC2COC2)cc1-n1cc(NC(=O)Nc2c(F)cccc2Cl)cn1
remaining activity (10 µM): 96.3%

O=C(O)c1ccc2c(c1)nc(Nc1ccc(Cl)cc1)c1ccncc12
remaining activity (radiometric; 1 µM): 11%

Nc1nc(NC2CCCCC2)sc1C(=O)c1ccccc1
remaining activity (10 µM): 39%
